# In the RNAGym collection of RNA variant scans (doi:10.1126/science.aae0568):
# Variants at the floor of the assay were thinned out.
# B1: tRNA (parent)
# chain: GUUCCGUUGGCGUAAUGGUAACGCGUCUCCCUCCUAAGGAGAAGACUGCGGGUUCGAGUCCCGUACGGAACG
# Variants of: B1
# Experiment: yeast fitness relative to wild type (ratio to wild type); higher = fitter; tRNA-Arg(CCU), competitive growth, 37 C, YPD
# Method in brief: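 Amplicons of the tRNA-Arg(CCU) gene were sequenced, 100-nucleotide paired-end, from the start population and from each end population of a pooled yeast competition. The competition, in six parallel replicates, lasted 24 hours in YPD at 37°C. Fitness relative to wild type was calculated from changes in genotype frequencies. Genotypes had to have ≥ 100 starting reads, and estimates < 0.5 were set to 0.5.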
row,Variant,yeast fitness
1,GCUCCGUUGGCGUAAUGGUAACGCGUCUCCCUCCUAAGGAGAAGACUGCGGGUUCGAGUCACGUACGGAACG [U2C C61A],0.783
2,GCUCCGUUGGCGUAAUGGUAACGCGUCUCCCUCCUAAGGAGAAGACUGCGGGUUCGAGUCGCGUACGGAACG [U2C C61G],0.553
3,GCUCCGUUGGCGUAAUGGUAACCCGUCUCCCUACUAAGGAGAAGACUGCCGGUUCGACUCCCGUACGGAGCG [U2C G23C C33A G50C G58C A70G],≤ 0.5
4,GCUCCGUUGGCGUAAUGAUAACGAGUCACCCCCCUAAGGAGAAGACUGCGGGUUCGAGUCCCGUACGGAACG [U2C G18A C24A U28A U32C],≤ 0.5
5,GCUCCGUUGCCGUAAUGGUAACGCGUCUCCUUCCUAAGGAGAGGACUGCGGGUUCGAGUCCCGUACGGAACG [U2C G10C C31U A43G],0.525
6,GCUCCGUUGGCGUAAUCGUAACCCCUCUCCCUCCAAAGGAGUAGACUGCGGGUUCGAGUCCCGUACGGAGCG [U2C G17C G23C G25C U35A A42U A70G],≤ 0.5
7,GCUCCGUUCGCGUAAUGGUAACGCGUCUCCCUCCUAAGGAGAAGACUGCGGGUUCGAGUCCCGUACGGAACG [U2C G9C],0.722
8,GCUCCGUUGGCAUAGUGGUAACGCGUCUCCCUCCUAAGGAGAAGACUGCGGGUUCGAGUCCCGUACGGAACG [U2C G12A A15G],≤ 0.5
9,GCUCCAUUGGCGUAAUGGUAACGCGUCUCCCUCCUAAGGAGAAGACUGCGGGUUCGAGUCCCGUACGGAACG [U2C G6A],0.998
10,GCUCCGUUGCCGUAAUGGUAACGCGUCUCCCUCCUAAGGAGAAGCCUGCGGGUUCGAGUCCCGUACGGAACG [U2C G10C A45C],≤ 0.5
11,GCUCCGUUGGCGUAAUGGUAACCCGUCUACCUCCUAAGGAGAAGACUGGGGGUUCGUGUCCCGUACGGAACG [U2C G23C C29A C49G A57U],≤ 0.5
12,GCUCCGUUGCCGUAAUGGUAACGCGUCUCCCUCCUAAGGAAAAGACUGCCGGUUCGAGUCCCGUACGGAACG [U2C G10C G41A G50C],0.585
13,GCUCCGUUGGCGUAAUGGUAACGCGUCUCCCUCCUAAGGAGAAGACUGCGGGUUCGAGUCGCGCACGGAACG [U2C C61G U64C],≤ 0.5
14,GCUCCGUUGGCGUAAUGCUAACGCGUCUCUCUCCUAAGGAGAAGACUGCGGGUUCGAGUCGCGUACGGAACG [U2C G18C C30U C61G],≤ 0.5
15,GCUCCGUUGGCGUAAUGAUAACGCGUCCCCCUCCUAAGGAGCAGACUGCGGGUUCGAGUCCCGUACGGAACG [U2C G18A U28C A42C],≤ 0.5
16,GCUCCGUUCGCGCAAUGGUAACGCGUCUCCCUCCUAAGGAGAAGACUGCGGGUUCGAGUCCCGUACGCAACG [U2C G9C U13C G68C],≤ 0.5
17,GCUCCGUUGGCGUAAUGAUAACGAGUCACCCCCCUAAGGAGAAGACUGCGGGUUCGCGUCCCGUACUGAACG [U2C G18A C24A U28A U32C A57C G67U],≤ 0.5
18,GCUCCAUUGGUGUAAUGGUAACGCGUCUCCCUCCUAAGGAGAAGACUGCGGGUUCGAGUCCCGUACGGAACG [U2C G6A C11U],0.587
19,GCUCCGUUGGCAUAGUGGUAACGCGUCUCCCUCCUAAGGAGAAGACUGCGGGUUCGAGUCCCGUAUGGAACG [U2C G12A A15G C66U],0.577

row,Variant,yeast fitness
1,GCUCCGUUGGCGUAAUGGUAACGCGUCUCCCUCCUAAGGAGAAGACUGGGGGUUCGAGUCCCGUACGGAACG [U2C C49G],0.798
2,GCUCCGUUGGCAUAAUGCUAACGCGUCUCCCUUCUAAGGAGAAGACUGCGGGUUCGAGUACCGUACGGAACG [U2C G12A G18C C33U C60A],≤ 0.5
3,GCUCCGUUGGCGUAAUGGUAACACGUCUCCCUGCGAAGGAGAAGACUGCGGGUUCGAGUUCGGUACGGAACG [U2C G23A C33G U35G C60U C62G],≤ 0.5
4,GCUCCGUUGACGUAAUGGUAACGCGUCUCCCUCCUAAGGAGAAGAGUGCAGGUUCGAGUCCCGUACGGAACG [U2C G10A C46G G50A],≤ 0.5
5,GCUCCGUUGGCGUAAUGGUAACGCGUCUCCCUCCUAAGGAGAAGACUGGGGGUUCGAAUCCCGUACGGAACG [U2C C49G G58A],≤ 0.5
6,GCUCCGUUCGCGUAAUGGUAACGCGUCCCCCUCCUAAGGAGAAGACUGCCGGUUCGCGUCCCGUACGGUACG [U2C G9C U28C G50C A57C A69U],≤ 0.5
7,GCUCCGUUGACGUAAUGGUAACGCGUCUCCCUCCUAAGGAGAAGACUGCGGGUACGAGUCCCGUACGGAACG [U2C G10A U54A],0.554
8,GCUCCGUUGGCGUAAUGGUAACACGUCUCCCUCCUAAGGAGAAGAUUGCGGGUUCGAGUCCCGUACGGAACG [U2C G23A C46U],0.528
9,GCUCCGUUGGCGUAAUGAUAACGUGUCUCCCUCCUAAGGAGGAGACUGCGGGUUCGAGUCCCGUACGAAACG [U2C G18A C24U A42G G68A],≤ 0.5
10,GCUCCGUUGGCGUAAUGGUAACGCGUCUCCCUCCUAAGGAGAAGACUGCGGGUUCGAGUCCAGUACGGAACG [U2C C62A],0.677
11,GCUCCGUUGGCGUAAUGGUAACGCGUCUCCCUCCUAAGGAGAAGACUGCGGGUUCGAGUCCUGUACGGAACG [U2C C62U],0.882
12,GCUCCGUUGGCGUAAUGGUAACGCGUCUCCCUCCUAAGGAGAAGACUGUGGGUUCGAGUCCUGUACGGAACG [U2C C49U C62U],0.521
13,GCUCCGUUGGCGUAAUGGUAACCCGUCUCCGUUCUAAGGAGGAGACUGCUGCUUCGACUCCCGUACGGAACG [U2C G23C C31G C33U A42G G50U G52C G58C],≤ 0.5
14,GCUCCGUUGGCGUAAUGAUAACGCGUCUACCUCCUAAGGAGAAGACUGCGGGUUCGAGUCCCGUACGGAACG [U2C G18A C29A],≤ 0.5
15,GCUCCGUUGGCGUAAUAGUAACGCGUCUCCCUCCUACGGAGAAGACUGCGGGUUCGAGUCCCGUGCGGAACG [U2C G17A A37C A65G],0.539
16,GCUCCGUUGGCGUAAUGGUAACCCGUGUCCCUCCUAAGGAGAAGGCUGCGGAUUCGAGUCCCGUAAGGAACG [U2C G23C C27G A45G G52A C66A],0.534
17,GCUCCGUUGGCGUAAUGCUAACGCCUCUCCCUCCUAAGGCGAAGACUGCGAGUUCAAGUCCCGUAGGGAACG [U2C G18C G25C A40C G51A G56A C66G],≤ 0.5
18,GCUCCGUUGCUGUAAUGGUAACGCGUCUCCCUCAUACGGAGAAGACUGCGGGUUCGAGUCCCGUACGGAACG [U2C G10C C11U C34A A37C],0.609
